Assay results taken from ChEMBL document CHEMBL4513216, “Probing the Open Global Health Chemical Diversity Library for Multistage-Active Starting Points for Next-Generation Antimalarials” (ACS Infect Dis, 2020).

assay: Toxicity liver stage against HepG2, at 10uM; format: cell-based; parameters: test concentration 10 uM, cell line HepG2-A16-CD81EGFP; conditions: human, HepG2-A16-CD81EGFP cells; read-out: INHIBITION
Outline: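 Uninfected HepG2-A16-CD81EGFP cells, 3 × 10^3 per well, 1536-well, plated on prespotted compound at 10 μM final, parasite-free screening media added to match infected plates; puromycin 10 μM positive, DMSO 0.5% negative; run in parallel with 48 h PbLuc assay at 37 °C, 5% CO2; viability by CellTiter-Glo luminescence, normalized to controls.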

Structure (SMILES) | cytotoxicity at 10 µM [%]
CCn1c(CC2CCNCC2)nn(Cc2ccc(C(=O)NC)o2)c1=O | 9.17
Cc1ccc(CN(CCN(C)C)Cc2ccnn2C2CCCCO2)o1 (centres undefined) | 0.267
Cn1cc(CN(C(=O)c2ccc3ncsc3c2)C2CC2)cn1 | 3.11
Cc1ccc(CN2CCCn3c(nc(Cn4cncn4)cc3=O)C2)s1 | -1.6
COc1ccc(C(C)Nc2cnn(C)c(=O)c2Cl)cc1OC (centres undefined) | 18.7
CCCc1nc(C)c(C(=O)Nc2cccc(C)n2)s1 | -40.8
O=C(NCc1ccco1)c1nn(C2CCS(=O)(=O)C2)c2c1CCCC2 (centres undefined) | -11
CCOC(=O)c1sc2ccsc2c1CN | -1.86
CCn1nnnc1-c1cccc(NCc2nc(C)ccc2O)c1 | -1.71
CN(Cc1nc(Cc2cccc(C(F)(F)F)c2)no1)C1CCCCC1 | 1.99
O=C(NC[C@]1(O)CCN(Cc2ccsc2)C[C@H]1O)c1c[nH]cn1 | 0.514
CSc1ncccc1C(=O)N1CCCC1c1ccc(C(=O)N(C)C)s1 (centres undefined) | 6.45
CC(NC(=O)Cn1ccnc1)c1ccc(OCC2CC2)c(F)c1 (centres undefined) | 0.99
c1ccc2nc(N3CCCC(Cn4cncn4)C3)cnc2c1 (centres undefined) | 5.46
CCc1cccnc1NCc1cnc(N2CCOCC2)nc1 | 1.03
CCc1nnc2n1CCN(C(C(=O)NC1CC1)c1ccc(F)cc1)C2 (centres undefined) | 2.16
O=C(NC1CCN(c2snc3ccccc23)CC1)C1CCC1 | 4.5
c1cc(CN2Cc3nnn(CC4CC4)c3C(COCC3CC3)C2)co1 (centres undefined) | -0.336
CC1=Nc2c(c(=O)[nH]n2C2CCCC2)C(c2ccc(O)cc2)S1 (centres undefined) | -3.39
CN(CC(=O)NCC1CCCO1)Cc1nc2c(s1)CCCC2 (centres undefined) | 21.6
CC(=O)c1ccc(-c2cnn(CC(=O)Nc3cc(C)nn3C)c2)nc1 | -6.93
c1cnnc(N[C@@H]2CC[C@@H]3CN(Cc4c[nH]c5ccccc45)C[C@@H]32)c1 | 3.33

Structure (SMILES) | cytotoxicity at 10 µM [%]
Cc1nn(C)c(C)c1-c1ccc(=O)n(C(C)C(=O)NCc2ccco2)n1 (centres undefined) | 6.93
NS(=O)(=O)c1ccc(NCc2ccccc2)cc1C(F)(F)F | 3.85
CC(Cn1cccn1)NC(=O)NCc1cccnc1OC(C)C (centres undefined) | -9.44
CCc1nc(CC(=O)NC(C#N)CC)cs1 (centres undefined) | 10.3
CN(C)C(=O)c1ccc2c(c1)N(C)C(CC(=O)NCc1ccno1)CO2 (centres undefined) | 12.4
O=c1[nH]c2nc(NCC3CCCO3)ncc2c(=O)n1-c1cccc(F)c1 (centres undefined) | -9.24
N#Cc1cccc(OC23CCCN(CC2)C3)c1 (centres undefined) | 1.73
CC(Cn1ccnc1)NC(=O)N(C)Cc1ccco1 (centres undefined) | -0.687
Cc1noc(C)c1-c1cccc(C2CN(S(=O)(=O)N(C)C)CCO2)n1 (centres undefined) | 11.4
CCc1nc(C)c([C@H]2CN(C)C[C@@H]2C(=O)NC(C)(C)c2ccccc2)[nH]1 | 2.12
Cc1nnc(NCc2ccc(N3CCC(CO)CC3)cc2)c(C#N)c1C | -2.83
O=C(NC[C@H]1OC[C@@H](NCc2ccccc2F)[C@@H]1O)c1ccc(F)cc1 | -1.26
Cc1nc(N)nc(C)c1CC(=O)N1CCCCC1c1cccc(F)c1 (centres undefined) | -2.06
Cc1noc(C)c1CN1CC2(CCN(C(=O)c3cc[nH]n3)C2)CC1=O (centres undefined) | 12.2
CCc1cn[nH]c1C1CCN(C(=O)c2cc(C(C)=O)c(C)[nH]c2=O)CC1 | -2.23
O=C(c1ccoc1)N1CCC(Nc2cccnn2)CC1 | -5.85
CCc1noc(C(C)N(C)CC(=O)Nc2cccc(C)n2)n1 (centres undefined) | 0.407
O=C(CC1CCCO1)NCCc1ccccc1Br (centres undefined) | 5.63
CCN1CC2(CCC1=O)CCN(C(=O)c1ccc(C)cc1O)CC2 | -0.0198
CC(O)CNCc1c(C(C)C)nn(C)c1N1CCOCC1 (centres undefined) | -3.48
Cc1ccccc1-c1cc(C(=O)N2CCn3c(C)nnc3C2)[nH]n1 | -5.82
CC(=O)NCCC(=O)NCC1(c2c(F)cccc2F)CCCC1 | -2.75

Structure (SMILES) | cytotoxicity at 10 µM [%]
CCCc1n[nH]c(C2CN(C(=O)c3cc(F)ccc3OC)CCO2)n1 (centres undefined) | -5.58
O=C(Nc1nc2c(s1)CN(C(=O)NCc1cccs1)CC2)C1CC1 | -0.707
c1cc(C2CN(C3CCCCC3)C2)n[nH]1 | 4.18
CC(C)N1CCCC2(CCN(Cc3nncn3C(C)C)C2)C1=O (centres undefined) | -108
c1cncc(-c2noc(CN3CCCC3Cn3cccn3)n2)c1 (centres undefined) | -4.74
Cc1nc(CC(C)C)cc(C(=O)N2C[C@@H](N(C)C)[C@H](C(C)C)C2)n1 | 9.26
CO[C@H]1CN(CC2CC2)[C@@H]2CCCO[C@H]12 | -118
Cc1nn(C(C)C)c(C)c1CN1CCC(c2cc(C(C)C)n[nH]2)CC1 | 1.34
CC(NC(=O)NCCCn1cccn1)c1ccccn1 (centres undefined) | -11.5
CSc1ccccc1-n1ccnc1-c1cn(C2CCNCC2)nn1 | -0.67
CC(C)(C)NC(=O)CCOc1cccc(F)c1 | -4.95
Cc1noc(CN2C[C@@H]3CC[C@H]2CN(C2Cc4ccccc4C2)C3)n1 | 3.3
CN(C)c1nccc(N2CCO[C@H]3CN(Cc4ccsc4)C[C@H]32)n1 | 8.93
Cc1ccc(CNC(=O)Cn2nc(-c3ccc(F)cc3)oc2=O)cc1F | -5.86
CCCNC(=O)C1CCN(Cc2csc(CC)n2)CC1 | -10.4
CC(=O)NC(C)CC(=O)NCc1cccnc1Oc1ccccc1C (centres undefined) | 11.4
O=C(CCc1cc(Cl)no1)N1CCCCC1CCn1ccnc1 (centres undefined) | -1.83
Cc1cccc(N2CC3(COCCN(c4ccncn4)C3)OCC2=O)c1 (centres undefined) | -105
CC(C)(C)c1n[nH]c(C2CN(C(=O)c3cc(C4CC4)[nH]n3)CCO2)n1 (centres undefined) | -7.2
c1cc(-c2c[nH]c([C@@H]3COCCN3C3CCOCC3)n2)ccn1 | -0.113
O=S1(=O)c2ccccc2C2(CCN(Cc3cccnc3)C2)N1CC1CC1 (centres undefined) | -68.7
Cc1cc(-c2cccc(C(=O)O)c2)nc(C2CCN(C(C)C)CC2)n1 | -0.723

Structure (SMILES) | cytotoxicity at 10 µM [%]
COC1CCN(c2ccc(F)cc2CN(C)C(=O)c2cc[nH]n2)CC1 | -4.32
Cc1ncsc1C(=O)N(Cc1cccs1)C1CC1 | -6.13
COc1ccccc1CNC(C)c1ccc(-n2ccnc2)cc1 (centres undefined) | 5.25
CNc1ncc(-c2ccc(NC(=O)[C@@H]3CCCCN3)cc2)cn1 | -7.66
CNC(=O)CN1CCC(NC(=O)C(C)Oc2ccccc2C#N)CC1 (centres undefined) | 1.97
COc1ccc(CN(C)CC(=O)NC2(C)CCS(=O)(=O)C2)cc1F (centres undefined) | 7.44
CCOc1ccnc(N2CCN(C(=O)c3ccoc3)CC2)n1 | -6.1
CN(C)C(=O)C1(c2cnccn2)CCCN1C(=O)Cc1ccsc1 (centres undefined) | -1.84
O=C(c1cccs1)N1CCc2c(nc(N3CCCCC3)[nH]c2=O)C1 | -14.5
CC(NC(=O)N1CCC2(C1)OCCO2)c1cccc(Cl)c1 (centres undefined) | -6.88
CCNC(=O)N1CCCC(C(=O)c2cccc(OC(C)C)c2)C1 (centres undefined) | 8.62
CCc1nc(C2CCCN(C(=O)c3cccc4c3ccn4C)C2)no1 (centres undefined) | -14.4
CC(C)CN1CCc2[nH]cnc2C12CCN(C(=O)c1ccccn1)CC2 | -11.6
CC[C@H]1COCCN1C(=O)c1cnc(N2CCN(C)CC2)nc1C | -12.4
Cc1cc(CN(Cc2ccccc2)C(C)CN2CCOCC2)no1 (centres undefined) | 4.69
CC(=O)c1c(C)nn(CC(=O)N2Cc3cnc(C(C)(C)C)nc3C2)c1C | -0.539
CSCCC(O)C(=O)N1CCCN(Cc2cccnc2)CC1 (centres undefined) | 8.2
CCN(C(=O)c1ccc2nnc(C3CCN(C)C3)n2c1)C(C)C (centres undefined) | -112
c1ccc(NC[C@@H]2CCC[C@@H]3CN(Cc4nccs4)C[C@@H]32)nc1 | -108
Cc1ncc(CNC(=O)CCc2cccs2)c(C2CCCN2C)n1 (centres undefined) | -9.72
CC(C)c1nn(C)c(N(C)C)c1CNCc1cccnc1N(C)C | -8.66
O[C@@]1(Cn2cnc(Cl)c2Cl)CCCN2CCCC[C@@H]21 | -1.88

Structure (SMILES) | cytotoxicity at 10 µM [%]
Cc1cccc(-c2nccnc2C2CCN(C)CC2)c1C | 2.14
CC(=O)N1N=C(COc2ccc3c(c2)OCO3)OC1c1cccc(Cl)c1 (centres undefined) | -1.77
O=C1COC2(COCCN(c3ccccn3)C2)CN1c1cccc(F)c1 (centres undefined) | -103
Nc1ncccc1CN1C[C@H]2CC[C@@H](C1)N(CC1CC1)C2=O | -0.956
COCCOc1ncccc1CNC(=O)N1CCCCCC1 | -36
CC(Cc1cccc(F)c1)C(=O)NS(=O)(=O)c1cnn(C)c1 (centres undefined) | 2.11
Cn1cc(C(=O)CC2CCCN2C(=O)c2cccc3ncccc23)cn1 (centres undefined) | 6.19
CNC(=O)N1CC[C@@H]2CN(Cc3cccc(OC)c3)S(=O)(=O)[C@@H]2CC1 | -108
CCC(CC)C(=O)N1CCN(C)c2ncccc2C1 | -3
CCc1nc(C2CCCN2C(=O)C2=COCC2)no1 (centres undefined) | 8.64
CC(C)c1ncc(CN2C[C@@H](CN3CCCC3)[C@@H](CO)C2)cn1 | -7.3
COc1cc(NCc2ccc(Cl)cc2)c(-c2nn[nH]n2)cc1OC | 10.1
OC1CCN(C2CCN(c3ccc(Cn4ccnc4)cn3)CC2)CC1 | -2.05
CNC(=O)CN1CCC2(CCCN(CC3CCOC3)C2)CC1 (centres undefined) | -107
CCOC(=O)c1sc2ccsc2c1CNS(C)(=O)=O | -12
Cc1nc(Cn2nc(C3CCNCC3)n(Cc3ccccc3)c2=O)no1 | -19.3
CN1CCC(NC(=O)Cc2csc(C(C)(C)C)n2)CC1 | -2.37
NC(=O)CCN1CCC(C(=O)c2cc(F)ccc2F)CC1 | -4.89
CS(=O)(=O)NCc1nnc2n1CCN(Cc1cccs1)CC2 | -71.7
CCOCCN1CCC=C(C2c3nc[nH]c3CCN2C(C)=O)C1 (centres undefined) | -3.67
O=C(Cc1ccncc1)N1CCC2(CC1)CC(c1ccccc1)CO2 (centres undefined) | -86.1
